Results on eleven compounds are retold here after paper PMC2574667 (Journal of Medicinal Chemistry, 2008).

The format of data set [1] is physicochemical. The method, boiled down: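 Hydrolysis at 37 °C was run in 0.1 M phosphate pH 7.4 or 0.05 M citrate pH 3.8–4.6, in light-protected sealed bottles. Daily aliquots were scanned 200–400 nm for up to 11 days. First-order k came from ln(At − Ainf) versus time, with Ainf extrapolated when the reaction was incomplete. Runs in 1.0 M NaOH were followed directly in a thermostated spectrophotometer cell. Other media: NaOH, glycine/NaOH pH 10, phosphate pH 8.1.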

In data set [2] the test system is intracellular L. major amastigotes. The data set is described as follows: Assay for leishmanicidal activity in infected macrophages. The class given is cell-based, Leishmania major. To be noted: 125 or 250 µM, up to 72 h, macrophages from iNOS-deficient mice. The method, boiled down:
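Macrophages were thioglycolate-elicited from the peritoneum of C57BL/6 iNOS-deficient mice, harvested 4 days after ip thioglycolate, and plated at 3 × 10^5/well in RPMI-1640 with 2.5% or 5% FBS. They were infected 4 h at 5:1 with lesion-derived MHOM/IL/81/FE/BNI amastigotes, then treated 72 h with medium and compound refreshed at 24 and 48 h. Diff-Quick counts at 0, 48 and 72 h gave parasites per 100 macrophages, as mean ±SD.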

The test system of data set [3] is N-acetylglucosaminidase from jack bean. Description: Glycosidase-induced hydrolysis, jack bean enzyme. Format: biochemical. To be noted: 37 °C; for k, first order rate constant of enzymatic hydrolysis: JB enzyme 0.11 units/mL, 0.1 M phosphate pH 7.4, ultraviolet spectrophotometry. The method, boiled down: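 Jack bean β-N-acetylglucosaminidase (0.11 units/mL) was incubated with substrate (0.09–0.16 mM initial) at 37 °C in 0.1 M phosphate, pH 7.4, with 0.05 mM DTPA. NO was detected by chemiluminescence until evolution ceased, and the trace was integrated per mole of compound. Nitrite in the remaining solution was measured by Griess. First-order rate constants came from UV absorbance at 227 or 256 nm. Enzyme activity was checked with PNP-NAG at 25 °C.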

The nature of data set [4]: Nitrite accumulation. The class given is physicochemical. To be noted: 37 °C; for nitrite recovery: 24 h incubation, PBS and cell culture medium containing 2.5% fetal calf serum. An outline of the steps: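 Compound at 0.25–1 mM was incubated 24 h at 37 °C, without cells, in PBS or in RPMI containing 2.5% fetal calf serum. NO release was estimated as accumulated nitrite by Griess assay. Solutions assayed immediately after dissolution served as the zero point.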

Data set [5] concerns the target N-acetylglucosaminidase from human placenta (Homo sapiens, UniProt P07686). Description: Glycosidase-induced hydrolysis, human placenta enzyme. The class given is biochemical. To be noted: HP enzyme 0.044 units/mL, 37 °C, 0.1 M phosphate pH 7.4; ultraviolet spectrophotometry.
In data set [6] the test system is peritoneal exudate macrophages from iNOS-deficient mice. The data set is described as follows: Viability of macrophage monolayers. Format: cell-based, mouse. To be noted: concentrations tested (125 or 250 µM); trypan blue staining, MTT assay. The method, boiled down: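 Infected macrophage monolayers from iNOS-deficient mice were exposed to compound at 125 or 250 µM. Viability was checked by microscopy with trypan blue staining of dead cells. Mitochondrial activity of the whole monolayer was read photometrically as MTT reduction to formazan, in triplicate.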

Data set [7] shares this test system. Description: Nitrite accumulation. Format: cell-based. As to conditions: 0.25 mM, medium with 2.5% fetal calf serum, iNOS^−/− mouse macrophages, 24 h. An outline of the steps: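 Peritoneal exudate macrophages from iNOS-deficient mice were cultured 24 h at 37 °C in RPMI containing 2.5% fetal calf serum with 0.25 mM compound, alongside cell-free medium and PBS. Supernatants were harvested and cumulative NO was estimated as nitrite by Griess assay. Further runs used 125 or 250 µM with 0–5% FCS.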

For data set [8] the following is noted: first order in hydroxide ion; cited from earlier work.
Where [9] appears, read: phosphate buffer, pH 7.4, half-life pH 7.4, 0.1 M phosphate pH 7.4, 37 °C.

“Also recorded” adds a separate entry of the source. Where two headings read alike, the source gives them in different places.

Chain of N-acetylglucosaminidase from human placenta (P07686 122-311 limits assumed): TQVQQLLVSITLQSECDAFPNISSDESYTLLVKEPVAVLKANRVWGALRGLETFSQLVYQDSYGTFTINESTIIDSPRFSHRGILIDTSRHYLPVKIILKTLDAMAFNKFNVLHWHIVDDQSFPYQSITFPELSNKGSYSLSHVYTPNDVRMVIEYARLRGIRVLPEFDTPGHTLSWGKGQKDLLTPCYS
Chain of N-acetylglucosaminidase from human placenta (P07686 315-556 limits assumed): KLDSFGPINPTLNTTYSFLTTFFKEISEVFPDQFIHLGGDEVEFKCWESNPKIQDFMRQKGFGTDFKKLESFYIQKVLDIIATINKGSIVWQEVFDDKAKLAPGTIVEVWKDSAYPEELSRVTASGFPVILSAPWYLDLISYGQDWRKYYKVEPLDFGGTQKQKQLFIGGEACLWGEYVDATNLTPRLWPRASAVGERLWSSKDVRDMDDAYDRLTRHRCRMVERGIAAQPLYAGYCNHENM

A word on the half-life: it is the time in which the quantity being followed falls by half. Regarding `CCN(CC)/[N+]([O-])=N/O[C@H]1C[C@@H](O)[C@H](O)[C@@H](CO)O1` [11a, O^2-[2-Deoxy-β-D-glucopyranosyl] 1-(N,N-Diethylamino)diazen-1-ium-1,2-diolate], in data set [1] (setting [9]), the half-life was about 12 h.

Consider `[O-][N+](=NO[C@H]1O[C@H](CO)[C@@H](O)[C@H](O)[C@@H]1O)N1CCCC1` [5b, O^2-(α-D-Mannopyranosyl) 1-(Pyrrolidin-1-yl)diazen-1-ium-1,2-diolate], for which the “effect on number of intracellular L. major parasites” value (from here on “effect on number”) in data set [2] was “only one of the mannosides (5a) showed any activity”.

Turning to `CCN(CC)/[N+]([O-])=N/O[C@H]1O[C@H](CO)[C@@H](O)[C@H](O)[C@@H]1O` [5a, O^2-(α-D-Mannopyranosyl) 1-(N, N-Diethylamino)diazen-1-ium-1,2-diolate], the “effect on number” value in data set [2] is given as “borderline significance”. The half-life in data set [1] (citrate buffer, pH 4.6, half-life pH 4.6, 0.05 M citrate pH 4.6, 37 °C) was over 240 h. The “NO generation on incubation with N-acetylglucosaminidase” value in data set [3] (parallel incubation to 9a) is given as “Negligible NO generation”. For the same compound, the nitrite recovery result in data set [4] is reported as “little or no nitrite”.

As for `CCN(CC)/[N+]([O-])=N\OC1CCCCO1` (centres unmarked) [compound 12, O^2-Tetrahydropyran-2-yl 1-(N,N-Diethylamino)diazen-1-ium-1,2-diolate], the hydrolysis time entry in data set [1] (all pH values studied, 37 °C) is listed as “within minutes”.

Take `CCN(CC)/[N+]([O-])=N/O[C@@H]1O[C@@H](C)[C@@H](O)[C@@H](O)[C@@H]1O` [7a, O^2-(β-L-Fucopyranosyl) 1-(N,N-Diethylamino)diazen-1-ium-1,2-diolate]: in data set [2], the “effect on number” value is on record as “Neither of the fucose derivatives had any perceivable effect”.

For the compound `COC(=O)CCC(=O)NO[C@@H]1O[C@H](CO)[C@@H](O)[C@H](O)[C@H]1NC(C)=O` [compound 13, N-(β-D-N′-Acetylglucosaminyloxy)succinamate O-Methyl Ester, reference compound], the “effect on number” value in data set [2] is given as “did not have any effect”.

On to `C[C@@H]1O[C@H](ON=[N+]([O-])N(C)C)[C@@H](O)[C@H](O)[C@@H]1O` [7c, O^2-(β-L-Fucopyranosyl) 1-(N,N-Dimethylamino)diazen-1-ium-1,2-diolate], for which the “effect on number” value in data set [2] was “Neither of the fucose derivatives had any perceivable effect”.

For the compound `CC(=O)N[C@H]1[C@H](O/N=[N+](\[O-])N2CCCC2)O[C@H](CO)[C@@H](O)[C@@H]1O` [9b, O^2-(β-D-N-Acetylglucosaminyl) 1-(Pyrrolidin-1-yl)diazen-1-ium-1,2-diolate], in data set [2], the “effect on number” value is recorded as “highly significant decrease; also recorded: decidedly antileishmanial”. Also, the “k, first order rate constant of enzymatic hydrolysis” value in data set [5] was found to be 0.00036 s⁻¹; in data set [3], 0.00031 s⁻¹. In addition, in data set [6], the “toxicity to the macrophage host cells” value is “no observable toxicity”. In addition, the “hydrolysis in PBS relative to 9a” value in data set [4] (PBS, nitrite yield, 24 h) was “more than an order of magnitude slower”.

Turning to `O=NO` [Nitrite ion], the “effect on number” value in data set [2] was “devoid of antileishmanial activity”.

In the case of `CCN(CC)/[N+]([O-])=N/O[C@@H]1O[C@H](CO)[C@@H](O)[C@H](O)[C@H]1NC(C)=O` [9a, O^2-(N-Acetyl-β-D-glucosaminyl) 1-(N,N-Diethylamino)diazen-1-ium-1,2-diolate], in data set [2], the “effect on number” value was “highly significant decrease; also recorded: decidedly antileishmanial”. Besides, the “increase in hydrolysis rate relative to 9b” value in data set [1] (pH 7.4 phosphate buffer) is over 20 fold. The same compound had a half-life in data set [1] (setting [9]) of about 12 h. The “increase of nitrite yield by macrophages” value in data set [7] was “approximately doubled”. Further, the “k, first order rate constant of enzymatic hydrolysis” value in data set [5] was 0.00041 s⁻¹; in data set [3], 0.00062 s⁻¹. In data set [6], the “toxicity to the macrophage host cells” value was “no observable toxicity”. Further, in data set [4], the nitrite recovery was 10−20%.

Consider `CCN(CC)/[N+]([O-])=N/O[C@@H]1O[C@H](CO)[C@@H](O)[C@H](O)[C@H]1O` [3a], for which, in data set [1] (setting [9]), the half-life was over 240 h. Moreover, the “rate constant kOH^– of base-induced hydrolysis” value in data set [8] is 0.0053 M⁻¹ s⁻¹.
